The subject of test [1] is J774. Put plainly: Antiinflammatory activity in mouse J774 cells assessed as inhibition of LPS-induced nitric oxide production measured as remaining nitric oxide levels at 10 uM by Griess assay. The test is classed as functional. Put shortly:
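Confluent J774 monolayers were treated with LPS plus compound at 10 μM in fresh medium, 24 h. NO was read as accumulated nitrite in the medium by Griess reaction. n = 4, mean ± SEM versus cells cultured with LPS only.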
In general terms: Griess reagent forms a coloured azo dye with nitrite.

Test [2] has as its system J774. Put plainly: Antiinflammatory activity in mouse J774 cells assessed as inhibition of LPS-induced iNOS expression measured as remaining protein levels at 10 uM after 24 hrs by Western blot analysis. The test is classed as functional. Summed up:
(§1)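 Murine J774 macrophages were grown 72 h to confluence in DMEM with 10% heat-inactivated FBS at 37 °C, 5% CO2. Compound was added in fresh medium with LPS for 24 h. Cells were lysed, and 20 μg protein was immunoblotted for COX-2 or iNOS with actin as the loading control, detected by chemiluminescence. n = 4, mean ± SEM versus LPS alone.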
For orientation: Immunoblotting shows a protein as a band on a membrane.

Test [3] has as its system J774. Put plainly: Antiinflammatory activity against mouse J774 cells assessed as inhibition of LPS-induced COX-2 expression measured as remaining protein levels at 10 uM after 24 hrs by Western blot analysis. The test is classed as functional. Put shortly: as §1
Test [4] relates to J774. As to the kind of experiment: Antiinflammatory activity against mouse J774 cells assessed as inhibition of LPS-induced IL-6 production measured as remaining IL-6 levels at 10 uM after 24 hrs by ELISA. The format is functional. Put shortly:
(§2)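 J774 macrophages were grown 72 h to confluence, then exposed to LPS with compound at 10 μM in fresh medium for 24 h. IL-6 and MCP-1 in the culture medium were quantified by ELISA. n = 4, mean ± SEM relative to LPS-only cells.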
On the technique in general: ELISA stands for enzyme-linked immunosorbent assay.

In test [5] the test system is J774. Put plainly: Antiinflammatory activity against mouse J774 cells assessed as inhibition of LPS-induced MCP-1 production measured as remaining MCP-1 levels at 10 uM after 24 hrs by ELISA. The format is functional. Put shortly:
as §2

Test [6] deals with J774. Put plainly: Antiinflammatory activity against mouse J774 cells assessed as inhibition of LPS-induced iNOS expression after 24 hrs by Western blot analysis. As to conditions: J774, 24 h. The format is functional, cell-based. Summed up: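 Murine J774 macrophages in DMEM with 10% heat-inactivated FBS, grown 72 h to confluence, then given LPS plus compound in fresh medium for 24 h. Cells washed in ice-cold PBS and lysed; 20 μg protein per lane on Western blot for iNOS, with β-actin as loading control and chemiluminescent detection. Values relative to LPS-only cells; mean ± SEM, n = 4.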

Test [7] relates to J774. As to the kind of experiment: Inhibition of LPS-induced iNOS mRNA levels in mouse J774 cells after 6 hrs by qRT-PCR method. The format is functional, cell-based. Summed up:
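Activated J774 cells received compound at 10 μM alongside LPS. At 3, 6 or 24 h, total RNA was extracted and iNOS, IL-6 or MCP-1 mRNA was measured by TaqMan quantitative RT-PCR (40 cycles, 95 °C/60 °C) in duplicate. Levels came from a standard curve and were normalized to GAPDH. n = 4 versus LPS only.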

The structures appear in SMILES notation. Active and inactive are the calls of the source. The calls are words filed in the database; no cut-off is given here.

Take `CC1(C)CC[C@]23CC[C@]4(C)[C@H](CC[C@@H]5[C@@]6(C)Cc7c([nH]c8ccccc78)C(C)(C)[C@@H]6CC[C@]54C)[C@H]2C1OC3`: in test [1], the “Remaining nitric oxide level (% of LPS-only control)” value is on record as 96.5%. In addition, the Activity in test [2] worked out at 94.5%; in test [3] it was 94.8%; in test [5], 96.2%. For the same molecule, the “Remaining IL-6 level (% of LPS-only)” value in test [4] stood at 92.1%.
With `CCC(=O)OC[C@]12CC[C@]3(C(C)C)C1=C1[C@H](C[C@@H]4[C@@]5(C)CC[C@H](OC(=O)CC)C(C)(C)[C@@H]5CC[C@@]4(C)[C@]1(C)CC2)n1c(=O)n(C)c(=O)n13`, the “Remaining nitric oxide level (% of LPS-only control)” value in test [1] stood at 55.7%. The results for the Activity in test [2], in test [3] and in test [5] were 50.5%, 43% and 80.3%, respectively. Further, the “Remaining IL-6 level (% of LPS-only)” value in test [4] turned out to be 60%.
As to `C=C(C)[C@@H]1CC[C@]2(C(=O)O)CC[C@]3(C)[C@H](CC[C@@H]4[C@@]5(C)CC6OC(C)(C)OC6C(C)(C)[C@@H]5CC[C@]43C)[C@@H]12` (stereo partly specified), in test [1], the “Remaining nitric oxide level (% of LPS-only control)” value amounted to 75.2%. Moreover, the Activity was found to be 40.7% in test [2], 117.4% in test [3] and 87% in test [5]. Further, the “Remaining IL-6 level (% of LPS-only)” value in test [4] worked out at 131.7%.
For the molecule `C=C(C)[C@@H]1CC[C@]2(/C=N/O)CC[C@]3(C)[C@H](CC[C@@H]4[C@@]5(C)CC[C@H](O)C(C)(C)[C@@H]5CC[C@]43C)[C@@H]12`, in test [1], the “Remaining nitric oxide level (% of LPS-only control)” value worked out at 31.3%. The Activity in test [2] came out at 6.2%; in test [3] it was 127%; in test [5], 136.9%. In addition, the “Remaining IL-6 level (% of LPS-only)” value in test [4] is given as 98.3%. Further, the IC50 in test [6] was 0.3 µM. Further, the inhibition result in test [7] is “inactive”.
In the case of `C=C(C)[C@@H]1CC[C@]2(CO)CC[C@]3(C)[C@H](CC[C@@H]4[C@@]5(C)CC[C@H](O)C(C)(C)[C@@H]5CC[C@]43C)[C@@H]12` [BETULIN], the “Remaining nitric oxide level (% of LPS-only control)” value in test [1] is listed as 47.9%. For the same molecule, the Activity amounted to 63.4% in test [2], 175.1% in test [3] and 206.5% in test [5]. Moreover, in test [4], the “Remaining IL-6 level (% of LPS-only)” value worked out at 133.9%.
`C=C(C)[C@@H]1CC[C@]2(C(=O)O)CC[C@]3(C)[C@H](CC[C@@H]4[C@@]5(C)Cc6c([nH]c7ccccc67)C(C)(C)[C@@H]5CC[C@]43C)[C@@H]12`: the “Remaining nitric oxide level (% of LPS-only control)” value in test [1] worked out at 79.5%. Further, the Activity in test [2] is listed as 66.6%; in test [3] it was 140.9%; in test [5] it was 83.4%. Moreover, in test [4], the “Remaining IL-6 level (% of LPS-only)” value worked out at 108.9%.
Take `C=C(C)[C@@H]1CC[C@]2(C=O)CC[C@]3(C)[C@H](CC[C@@H]4[C@@]5(C)Cc6cnoc6C(C)(C)[C@@H]5CC[C@]43C)[C@@H]12`: the “Remaining nitric oxide level (% of LPS-only control)” value in test [1] was determined as 113.1%. The values for the Activity in test [2], in test [3] and in test [5] were 57.5%, 49.6% and 102.1%, respectively. For the same molecule, the “Remaining IL-6 level (% of LPS-only)” value in test [4] was found to be 91.4%.
The like results for `C=C(C)[C@@H]1CC[C@]2(C(=O)O)CC[C@]3(C)[C@H](CC[C@@H]4[C@@]5(C)CC[C@H](O)C(C)(C)[C@@H]5CC[C@]43C)[C@@H]12` [BETULINIC ACID] were, in that order, 69%, 57.6%, 96%, 98.5% and 66.1%.
For `C=C(C)[C@@H]1CC[C@]2(C(=O)O)CC[C@]3(C)[C@H](CC[C@@H]4[C@@]5(C)Cc6nccnc6C(C)(C)[C@@H]5CC[C@]43C)[C@@H]12`, in test [6], the IC50 is 0.3 µM. For the same molecule, in test [7], the inhibition entry was “inactive”.
Regarding `C=C(C)[C@@H]1CC[C@]2(C(=O)O)CC[C@]3(C)[C@H](CC[C@@H]4[C@@]5(C)Cc6c([nH]c7ccc(OC)cc67)C(C)(C)[C@@H]5CC[C@]43C)[C@@H]12`, the “Remaining nitric oxide level (% of LPS-only control)” value in test [1] was 97.5%. For the same molecule, the Activity in test [2] is 95.1%; in test [3], 162.6%; in test [5] it was 73.1%. For the same molecule, in test [4], the “Remaining IL-6 level (% of LPS-only)” value is on record as 123.5%.
For `C=C(C)[C@@H]1CC[C@]2(C(=O)O)CC[C@]3(C)[C@H](CC[C@@H]4[C@@]5(C)C[C@H](O)[C@H](O)C(C)(C)[C@@H]5CC[C@]43C)[C@@H]12`, in that order: 71.4%, 63.6%, 93.4%, 68.3% and 70.7%.
Turning to `C=C(C)[C@@H]1CC[C@]2(C(N)=O)CC[C@]3(C)[C@H](CC[C@@H]4[C@@]5(C)Cc6nccnc6C(C)(C)[C@@H]5CC[C@]43C)[C@@H]12`, in test [1], the “Remaining nitric oxide level (% of LPS-only control)” value worked out at 111.9%. For the same molecule, the Activity in test [2] worked out at 34.9%; in test [3] it was 89.9%; in test [5], 79.4%. In test [4], the “Remaining IL-6 level (% of LPS-only)” value came to 82.8%.
In the case of `CC1(C)CC[C@]23CC[C@]4(C)[C@H](CC[C@@H]5[C@@]6(C)Cc7c([nH]c8ccc(F)cc78)C(C)(C)[C@@H]6CC[C@]54C)[C@H]2C1OC3`, in test [1], the “Remaining nitric oxide level (% of LPS-only control)” value came out at 122.6%. Also, the Activity in test [2] amounted to 83.9%; in test [3], 91.8%; in test [5] it was 108.5%. For the same molecule, the “Remaining IL-6 level (% of LPS-only)” value in test [4] stood at 99.3%.
Take `C=C(C)[C@@H]1CC[C@]2(C(N)=O)CC[C@]3(C)[C@H](CC[C@@H]4[C@@]5(C)Cc6cnoc6C(C)(C)[C@@H]5CC[C@]43C)[C@@H]12`: in test [1], the “Remaining nitric oxide level (% of LPS-only control)” value is recorded as 66.5%. Moreover, the results for the Activity in test [2], in test [3] and in test [5] were 8.3%, 105.5% and 57.6%, respectively. Further, in test [4], the “Remaining IL-6 level (% of LPS-only)” value was found to be 90.9%. Besides, the concentration for half-maximal inhibition (IC50) in test [6] was found to be 0.3 µM. Besides, the inhibition entry in test [7] was “inactive”.
As to `C=C(C)[C@@H]1CC[C@]2(C(=O)O)CC[C@]3(C)[C@H](CC[C@@H]4[C@@]5(C)CCC(=O)C(C)(C)[C@@H]5CC[C@]43C)[C@@H]12` [BETUNOLIC ACID], the “Remaining nitric oxide level (% of LPS-only control)” value in test [1] is reported as 45.3%. Also, the Activity is given as 38.3% in test [2], 107.1% in test [3] and 118% in test [5]. For the same molecule, in test [4], the “Remaining IL-6 level (% of LPS-only)” value is 87.1%.

In general, IC50 refers to the point on the concentration scale where inhibition reaches its midpoint.

The record behind these values is ChEMBL document CHEMBL3797069, “Betulin Derivatives Effectively Suppress Inflammation in Vitro and in Vivo” (J Nat Prod, 2016).
